Laboratory results published in ChEMBL document CHEMBL1140171, “Synthesis and utilization of chiral alpha-methylated alpha-amino acids with a carboxyalkyl side chain in the design of novel Grb2-SH2 peptide inhibitors free of phosphotyrosine” (J Med Chem, 2008).
Starred links: 1 amine or outer side, 2 acyl side, 3 side chain; linkers in the order of their positions; H or OH if unused. Positions of bridges follow the written chain, without caps; N, C: chain ends. Non-standard residues stand in square brackets, D forms with d. Residues, ends and D or L forms follow the SMILES beside them. *: point of attachment. Cys(CH2CO)(S-oxide,Ss) = O=C([C@H](C[S@+]([O-])CC(=O)[*:3])N[*:1])[*:2]; X1 = O=C(O)CCc1cc(C[C@H](N[*:1])C(=O)[*:2])ccc1O; Tyr(3-NH2) = Nc1cc(C[C@H](N)C(=O)O)ccc1O; X2 = C[C@](CCCC(=O)O)(N[*:1])C(=O)[*:2]; Gla = N[C@@H](CC(C(=O)O)C(=O)O)C(=O)O; Fmoc = O=C(OCC1c2ccccc2-c2ccccc21)*; αMehGlu = C[C@](N)(CCCC(=O)O)C(=O)O; αMeE = C[C@](N)(CCC(=O)O)C(=O)O; Aad = N[C@@H](CCCC(=O)O)C(=O)O; αMeD = C[C@](N)(CC(=O)O)C(=O)O; Ac6c = NC1(C(=O)O)CCCCC1; Ava = NCCCCC(=O)O

Tests used:
[1] = target: Growth factor receptor-bound protein 2 (Homo sapiens, UniProt P62993); assay: Binding affinity to recombinant Grb2 SH2 domain by surface plasmon resonance analysis
Summary of the method: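 Competition SPR: inhibitor mixed with recombinant Grb2 SH2 protein, with equilibrium binding measured to immobilized biotinyl-DDPS-pY-VNVQ (SHC pTyr317 phosphopeptide) on a streptavidin SA chip. Run in pH 7.4 PBS with 0.01% P-20 surfactant. IC50 is the concentration giving half-maximal competition, as the mean of at least two independent experiments with standard deviation.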

MDA-MB-453 = assay: Antiproliferative activity against human MDA-MB-453 cells expressing erbB-2 after 4 days by WST-8 assay; type: functional, cell-based; settings: MDA-MB-453, 96 h
Summary of the method: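 MDA-MB-453 cells (erbB-2 overexpressing) seeded at (3-4) × 10^3 cells/well with a range of inhibitor concentrations, incubated 4 days. WST-8 added to 10% final, 2-3 h at 37 °C, absorbance read at 450 nm. IC50 is the concentration giving 50% growth inhibition, taken against untreated DMSO-control absorbance.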

Row | SMILES | IC50 [1] | IC50 (MDA-MB-453)
1 | C[C@@](CCC(=O)O)(NC(=O)[C@H](Cc1ccc(O)c(CCC(=O)O)c1)NC(=O)OCC1c2ccccc2-c2ccccc21)C(=O)N[C@@H](CC(N)=O)C(N)=O | 168 µM | 
2 | CC(C)C[C@@H]1NC(=O)[C@H](CCCC(=O)O)NC(=O)CSC[C@@H](C(N)=O)NC(=O)CCCCNC(=O)[C@H](CC(N)=O)NC(=O)[C@@](C)(CCC(=O)O)NC(=O)[C@H](Cc2ccc(O)cc2)NC1=O | 60.5 µM | 
3 | C[C@@](CCC(=O)O)(NC(=O)[C@@H](N)Cc1ccc(O)c(CCO)c1)C(=O)N[C@@H](CC(N)=O)C(N)=O | 290 µM | 
4 | CC(C)C[C@@H]1NC(=O)[C@H](CCCC(=O)O)NC(=O)CSC[C@@H](C(N)=O)NC(=O)CCCCNC(=O)[C@H](CC(N)=O)NC(=O)[C@](C)(CCC(=O)O)NC(=O)[C@H](Cc2ccc(O)cc2)NC1=O | 70 µM | 
5 | CC(C)C[C@H](NC(=O)[C@@](C)(CCCC(=O)O)NC(=O)OCC1c2ccccc2-c2ccccc21)C(=O)N[C@@H](Cc1ccc(O)cc1)C(=O)NC1(C(=O)N[C@@H](CC(N)=O)C(N)=O)CCCCC1 (Fmoc-[X2]LY[Ac6c]N-NH2) | > 1000 µM | 
6 | CC(C)C[C@H](NC(=O)[C@@](C)(CCCC(=O)O)NC(=O)OCC1c2ccccc2-c2ccccc21)C(=O)N[C@@H](Cc1ccc(O)c(N)c1)C(=O)NC1(C(=O)N[C@@H](CC(N)=O)C(N)=O)CCCCC1 (Fmoc-[X2]L[Tyr(3-NH2)][Ac6c]N-NH2) | 700 µM | 
7 | CC(C)C[C@H](NC(=O)[C@](C)(CCCC(=O)O)NC(=O)OCC1c2ccccc2-c2ccccc21)C(=O)N[C@@H](Cc1ccc(O)cc1)C(=O)NC1(C(=O)N[C@@H](CC(N)=O)C(N)=O)CCCCC1 (Fmoc-[αMehGlu]LY[Ac6c]N-NH2) | 118 µM | 
8 | CC(C)C[C@@H]1NC(=O)[C@H](CCCC(=O)O)NC(=O)C[S@@+]([O-])C[C@@H](C(N)=O)NC(=O)CCCCNC(=O)[C@H](CC(N)=O)NC(=O)C2(CCCCC2)NC(=O)[C@H](Cc2ccc(O)cc2)NC1=O ([Aad]LY[Ac6c]N[Ava][Cys(CH2CO)(S-oxide,Ss)]-NH2; lactam N-7) | 77 µM | 
9 | CC(C)C[C@@H]1NC(=O)[C@H](CCCC(=O)O)NC(=O)CSC[C@@H](C(N)=O)NC(=O)CCCCNC(=O)[C@H](CC(N)=O)NC(=O)[C@](C)(CC(=O)O)NC(=O)[C@H](Cc2ccc(O)cc2)NC1=O ({CH2CO}-[Aad]LY[αMeD]N[Ava]C-NH2; thioether N-7) | 108 µM | 
10 | CC(C)C[C@@H]1NC(=O)[C@H](CCCC(=O)O)NC(=O)CSC[C@@H](C(N)=O)NC(=O)CCCCNC(=O)[C@H](CC(N)=O)NC(=O)[C@](C)(CCCC(=O)O)NC(=O)[C@H](Cc2ccc(O)cc2)NC1=O ({CH2CO}-[Aad]LY[αMehGlu]N[Ava]C-NH2; thioether N-7) | 60.7 µM | 

These reach a lower IC50 [1]. Values come first.

Row | IC50 [1] | IC50 (MDA-MB-453) | SMILES
11 | 18 µM |  | CC(C)C[C@@H]1NC(=O)[C@H](CCCC(=O)O)NC(=O)C[S@@+]([O-])C[C@@H](C(N)=O)NC(=O)CCCCNC(=O)[C@H](CC(N)=O)NC(=O)[C@](C)(CCC(=O)O)NC(=O)[C@H](Cc2ccc(O)cc2)NC1=O
12 | 30.5 µM |  | CC(C)C[C@@H]1NC(=O)[C@H](CCCC(=O)O)NC(=O)C[S@@+]([O-])C[C@@H](C(N)=O)NC(=O)CCCCNC(=O)[C@H](CC(N)=O)NC(=O)[C@@](C)(CCC(=O)O)NC(=O)[C@H](Cc2ccc(O)cc2)NC1=O
13 | 5.8 µM |  | CC(C)C[C@H](NC(=O)[C@H](CCCC(=O)O)NC(=O)OCC1c2ccccc2-c2ccccc21)C(=O)N[C@@H](Cc1ccc(O)c(N)c1)C(=O)NC1(C(=O)N[C@@H](CC(N)=O)C(N)=O)CCCCC1 (Fmoc-[Aad]L[Tyr(3-NH2)][Ac6c]N-NH2)
14 | 5.6 µM | 14 µM | CC(C)C[C@H](NC(=O)[C@H](CCCC(=O)O)NC(=O)OCC1c2ccccc2-c2ccccc21)C(=O)N[C@@H](Cc1ccc(O)c(CCC(=O)O)c1)C(=O)N[C@@](C)(CCC(=O)O)C(=O)N[C@@H](CC(N)=O)C(N)=O (Fmoc-[Aad]L[X1][αMeE]N-NH2)
15 | 2.5 µM | 52 µM | CC(C)C[C@H](NC(=O)[C@H](CC(C(=O)O)C(=O)O)NC(=O)OCC1c2ccccc2-c2ccccc21)C(=O)N[C@@H](Cc1ccc(O)c(N)c1)C(=O)NC1(C(=O)N[C@@H](CC(N)=O)C(N)=O)CCCCC1 (Fmoc-[Gla]L[Tyr(3-NH2)][Ac6c]N-NH2)
16 | 4.4 µM | 55 µM | CC(C)C[C@H](NC(=O)[C@H](CC(C(=O)O)C(=O)O)NC(=O)OCC1c2ccccc2-c2ccccc21)C(=O)N[C@@H](Cc1ccc(O)c(N)c1)C(=O)N[C@@](C)(CCC(=O)O)C(=O)N[C@@H](CC(N)=O)C(N)=O (Fmoc-[Gla]L[Tyr(3-NH2)][αMeE]N-NH2)
17 | 3.9 µM | 29 µM | CC(C)C[C@H](NC(=O)[C@](C)(CCCC(=O)O)NC(=O)OCC1c2ccccc2-c2ccccc21)C(=O)N[C@@H](Cc1ccc(O)c(N)c1)C(=O)NC1(C(=O)N[C@@H](CC(N)=O)C(N)=O)CCCCC1 (Fmoc-[αMehGlu]L[Tyr(3-NH2)][Ac6c]N-NH2)
18 | 19 µM |  | CC(C)C[C@H](NC(=O)[C@@H](N)CC(C(=O)O)C(=O)O)C(=O)N[C@@H](Cc1ccc(O)c(N)c1)C(=O)N[C@@](C)(CCC(=O)O)C(=O)N[C@@H](CC(N)=O)C(N)=O (H-[Gla]L[Tyr(3-NH2)][αMeE]N-NH2)
19 | 30.5 µM |  | CC(C)C[C@@H]1NC(=O)[C@H](CCCC(=O)O)NC(=O)C[S@@+]([O-])C[C@@H](C(N)=O)NC(=O)CCCCNC(=O)[C@H](CC(N)=O)NC(=O)[C@](C)(CC(=O)O)NC(=O)[C@H](Cc2ccc(O)cc2)NC1=O ([Aad]LY[αMeD]N[Ava][Cys(CH2CO)(S-oxide,Ss)]-NH2; lactam N-7)
20 | 17 µM |  | CC(C)C[C@@H]1NC(=O)[C@H](CCCC(=O)O)NC(=O)C[S@@+]([O-])C[C@@H](C(N)=O)NC(=O)CCCCNC(=O)[C@H](CC(N)=O)NC(=O)[C@](C)(CCCC(=O)O)NC(=O)[C@H](Cc2ccc(O)cc2)NC1=O ([Aad]LY[αMehGlu]N[Ava][Cys(CH2CO)(S-oxide,Ss)]-NH2; lactam N-7)
21 | 8.1 µM |  | CC(C)C[C@@H]1NC(=O)[C@H](CCCC(=O)O)NC(=O)C[S@@+]([O-])C[C@@H](C(N)=O)NC(=O)CCCCNC(=O)[C@H](CC(N)=O)NC(=O)[C@](C)(CCC(=O)O)NC(=O)[C@H](Cc2ccc(O)c(N)c2)NC1=O ([Aad]L[Tyr(3-NH2)][αMeE]N[Ava][Cys(CH2CO)(S-oxide,Ss)]-NH2; lactam N-7)
22 | 1.15 µM | 12 µM | CC(C)C[C@@H]1NC(=O)[C@H](CC(C(=O)O)C(=O)O)NC(=O)C[S@@+]([O-])C[C@@H](C(N)=O)NC(=O)CCCCNC(=O)[C@H](CC(N)=O)NC(=O)[C@](C)(CCCC(=O)O)NC(=O)[C@H](Cc2ccc(O)c(N)c2)NC1=O ([Gla]L[Tyr(3-NH2)][αMehGlu]N[Ava][Cys(CH2CO)(S-oxide,Ss)]-NH2; lactam N-7)
23 | 17 µM |  | CC(C)C[C@@H]1NC(=O)[C@H](CCCC(=O)O)NC(=O)CSC[C@@H](C(N)=O)NC(=O)CCCCNC(=O)[C@H](CC(N)=O)NC(=O)[C@](C)(CCC(=O)O)NC(=O)[C@H](Cc2ccc(O)c(N)c2)NC1=O ({CH2CO}-[Aad]L[Tyr(3-NH2)][αMeE]N[Ava]C-NH2; thioether N-7)
24 | 9.5 µM |  | CC(C)C[C@@H]1NC(=O)[C@H](CC(C(=O)O)C(=O)O)NC(=O)CSC[C@@H](C(N)=O)NC(=O)CCCCNC(=O)[C@H](CC(N)=O)NC(=O)[C@](C)(CCCC(=O)O)NC(=O)[C@H](Cc2ccc(O)c(N)c2)NC1=O ({CH2CO}-[Gla]L[Tyr(3-NH2)][αMehGlu]N[Ava]C-NH2; thioether N-7)
